Measles CPE – protection of cells from measles virus | Measles virus-infected cells, CPE protection, absorbance | protection (pct of control), % at 4 µM | 140,000 tested, 1.5% active; in the data active means protection mostly above about 24%, no sharp cut-off; inactive means mostly below about 26%
BB579 growth dn – reduces growth of yeast BB579 in restrictive medium. S. cerevisiae BB579 growth, OD615, 48 h. inhibition, % at 10 µM. 140,000 tested, 0.51% active. AID 804;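 active means inhibition above a set limit, 3 SD over the mean compound inhibition, cut at about 44% in these data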
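controls = amphotericin B 10 µg/mL, positive | assay system = DeaD yeast strain BB579 | schedule = 48 h compound exposure at 30 °C after 4 h preincubation | detection = OD615 turbidity measurement | medium = restrictive CSMM-D medium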
WT yeast gro inh – growth inhibition of WT yeast, mitochondrial fusion screen; mitochondrial fusion phenotypic screen, WT strain; inhibition, % at 10 µM; 190,000 tested, 2.1% active; AID 1362; in the data active means inhibition above about 58%; tested in S. cerevisiae
Yeast lifespan up – yeast lifespan extension. 130,000 tested, 0.68% active. AID 775. S. cerevisiae growth with nicotinamide, OD615; deaD strain in restrictive glucose medium. inhibition of the nicotinamide effect, % at 10 µM;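 active means inhibition above a set limit, placed 3 SD over the median of all compounds, cut at about 26% in these data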;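 further: 0% = nicotinamide-treated wells and 100% = cells grown without nicotinamide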
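System: DeaD-strain S. cerevisiae / Buffer or medium: CSMM-D, restrictive glucose (dextrose) synthetic minimal medium / Probe or stimulus: nicotinamide, 1.5 mM, co-present with compound / Compound: one concentration, 10 µM, DMSO 0.25% / Incubation: 48 h compound exposure at 30 °C, humidified / Technique: optical density (absorbance) at 615 nm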
RAM network inh – yeast RAM network inhibition. S. cerevisiae dse1pr::URA3 reporter, 5-FOA growth OD615, 2 d; analog-sensitive cbk1-as2 kinase mutant strain. 190,000 tested, 1.8% active. inhibition, % at 50 µM;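 active means inhibition above a set limit, 3 SD over mean compound inhibition, cut at about 8.4% in these data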;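 further: 0% = DMSO-only wells with no growth and 100% = 10 µM 1-NA-PP1 full growth; inhibition rescues growth on 5-FOA so higher OD means more RAM inhibition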
hDAT+cocaine – human DAT dopamine uptake with cocaine, either direction. LLC-PK1 hDAT cells, [14C]-dopamine uptake with cocaine IC80; actives deviate in either direction. AID 449768. Q01959. B-score at 10 µM. 110,000 tested, 1.3% active;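 active means Z score or B-score, a plate-position-corrected score, falls beyond the plate's 99.7% confidence bounds, in either direction; inactive means both scores lie inside the 99.7% bounds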;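 further: scored against the spread of the other compound wells on the same plate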
Target sequence (Q01959 whole entry, looked up): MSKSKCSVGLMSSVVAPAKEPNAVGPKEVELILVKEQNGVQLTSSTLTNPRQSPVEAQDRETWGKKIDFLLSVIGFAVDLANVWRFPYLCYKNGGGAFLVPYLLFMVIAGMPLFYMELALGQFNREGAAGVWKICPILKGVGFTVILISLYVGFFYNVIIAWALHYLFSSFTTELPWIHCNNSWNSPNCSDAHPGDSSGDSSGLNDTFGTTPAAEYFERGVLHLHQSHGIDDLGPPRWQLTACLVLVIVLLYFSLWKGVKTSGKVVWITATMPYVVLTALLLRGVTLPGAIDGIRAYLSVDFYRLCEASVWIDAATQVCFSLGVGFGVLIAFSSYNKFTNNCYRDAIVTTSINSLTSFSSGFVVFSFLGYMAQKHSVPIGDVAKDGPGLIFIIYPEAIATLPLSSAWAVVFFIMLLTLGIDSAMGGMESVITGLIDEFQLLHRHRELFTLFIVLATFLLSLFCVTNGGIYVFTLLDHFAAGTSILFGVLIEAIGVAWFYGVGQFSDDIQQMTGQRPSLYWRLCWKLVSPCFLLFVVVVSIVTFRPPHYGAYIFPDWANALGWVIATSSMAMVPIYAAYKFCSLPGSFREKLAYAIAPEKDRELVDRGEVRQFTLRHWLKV
RAM 5-FOA – RAM network inhibitors in efflux-deficient yeast; shares compounds with RAM network inh; S. cerevisiae efflux-deficient reporter strain, 5-FOA growth OD615, 2 days; max inhibition, %; 1,200 tested, under 10 active; call rule not given here;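 further: plate controls were vehicle for no effect and reference inhibitor for full effect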
Active calls of the source: *; nt = no result given. The list is not random: actives were taken first. Their share in the collection is about 6.1%.

SMILES	Measles CPE	BB579 growth dn	WT yeast gro inh	Yeast lifespan up	RAM network inh	hDAT+cocaine	RAM 5-FOA
CCCSc1nc(NCc2ccco2)c2c3c(sc2n1)COC(C)(C)C3	6	-31	70*	-22	13*	1.3	7
COc1ccc(Cc2nc(C(=O)Nc3ccc(F)cc3)cs2)cc1	9	-30	8	-8	16*	0.34	3
Cc1nc2sc(C(c3ccccc3)N3CC(C)OC(C)C3)c(O)n2n1 (stereo not given)	3	15	1	-2	1	0.17	nt
CCCc1cc(-c2nc(-c3ccc(Cl)cc3)cs2)ccn1	5	17	78*	-10	-2	-0.41	nt
N#Cc1c(N)n(CCOC(=O)c2cccc([N+](=O)[O-])c2)c2nc3ccccc3nc12	5	-40	-13	0	12*	0.87	6
COc1ccccc1NC(=O)NC(=O)N(C(C)C)S(C)(=O)=O	1	-3	-1	-8	0	-0.076	nt
O=c1cc(CN2CC(O)Cc3ccc4ccccc4c32)nc2sccn12 (stereo not given)	nt	nt	13	nt	3	nt	nt
COc1ccc(NC(=O)c2cccc(S(=O)(=O)N(C)c3ccccc3)c2)cn1	8	-6	11	0	0	nt	nt
O=C(N/N=C/c1sc2ccccc2c1O)c1ccccc1	2	10	-3	1	2	nt	nt
COc1cc2[nH]c3c(c2cc1OC)CCN1CCCC[C@@H]31	nt	nt	nt	nt	nt	-0.037	nt
Cc1cc(C=C2C(=O)c3ccccc3C2=O)c(C)n1-c1ccc(C(=O)O)cc1	nt	nt	6	nt	5	nt	nt
Cc1ccc(C(=O)OCC(=O)Nc2cc(S(=O)(=O)N3CCOCC3)ccc2C)cc1	nt	nt	-7	nt	12*	nt	2
Cc1ccc(NC(=O)CSc2nnc(-c3cccs3)n2Cc2ccco2)cc1	4	2	6	-14	12*	0.081	1
Cc1ccc(S(=O)(=O)c2nnn(-c3cccc(F)c3)c2N)cc1	nt	nt	-1	nt	4	nt	nt
CCOC(=O)N1CCN(Cc2nc(-c3ccc(C)cc3)no2)CC1	17	-30	1	-11	1	0.43	nt
CCOc1cc(NC(=S)NCCCN2CCOCC2)c(OCC)cc1NC(=O)C1CCCCC1	nt	nt	-1	nt	0	nt	nt
c1ccc(-c2nc(CSc3nnnn3-c3ccccc3)cs2)cc1	4	-33	22	-11	7	0.57	2
CCNC(=O)CSc1nnc(-c2ccccc2Br)n1-c1cccc(C(F)(F)F)c1	22	-14	-6	0	12*	nt	16
O=C(OC(C(=O)Nc1cccc(C(F)(F)F)c1)c1ccccc1)C1CCCCC1 (stereo not given)	3	-31	62*	0	14*	nt	2
O=C(COC(=O)c1ccc(CSc2ccc(Cl)cc2)cc1)Nc1ccccc1	23	-48	10	10	11*	nt	2
CCOC(=O)c1ccc(NC(=O)Nc2ccc3c(c2)OCCO3)cc1	9	-23	17	-7	6	1.4	nt
CCCn1c(=O)c(C(=O)NCC2CCCO2)c(O)c2ccccc21 (stereo not given)	nt	nt	1	nt	2	nt	nt
CCC(C)NS(=O)(=O)c1ccc(NC(=O)c2c(-c3ccccc3)noc2C)cc1 (stereo not given)	16	-12	4	-7	5	-0.37	nt
CCOC(=O)N1CCC(N(CCN(C)C)C(=S)Nc2cccc(SC)c2)CC1	nt	nt	12	nt	33*	nt	1
Cc1[nH]nc(-c2ccc(O)cc2O)c1-c1ccc(Cl)cc1	4	28	-7	-33	-1	0.55	nt
SMILES	Measles CPE	BB579 growth dn	WT yeast gro inh	Yeast lifespan up	RAM network inh	hDAT+cocaine	RAM 5-FOA
O=C(CSc1nnc(Cc2cccs2)n1Cc1ccco1)Nc1cc(Cl)cc(Cl)c1	3	-54	52	-2	12*	0.77	1
Cc1cccc(Nc2nc(N)c([N+](=O)[O-])c(N3CCN(C)CC3)n2)c1	22	-19	-1	-4	1	nt	nt
O=C(Nc1nnc(-c2cccs2)s1)c1cccc(F)c1	nt	nt	13	nt	3	nt	nt
Cc1ccc(C)c(NC(=O)c2ccc(S(=O)(=O)C(F)F)cc2)c1	6	-20	0	0	1	nt	nt
COC(=O)C/C=C/[C@@H](C)[C@@H](/C=N/OC[C@H]1O[C@H](c2ccccc2)C=C[C@@H]1Oc1ccc(OC)cc1)NS(=O)(=O)c1ccc(C)cc1	4	-30	3	10	16*	nt	3
CC(=O)c1ccc(NC(=O)Nc2ccncc2)cc1	nt	nt	2	nt	2	nt	nt
CCCOc1ccc(N2C(=O)CC(N(CCc3ccccc3)C(=O)c3ccccc3)C2=O)cc1 (stereo not given)	nt	nt	4	nt	12*	nt	1
CCC(C)N=C1SCC(C)(/C=N/O)S1 (stereo not given)	11	-12	-10	-3	-2	-0.37	nt
O=C1NC(=S)N/C1=C/c1cccc([N+](=O)[O-])c1O	31	-17	-9	-23	6	-0.19	nt
CCCn1c(=O)c(C(=O)NCc2cccnc2)c(O)c2ccccc21	5	-7	-10	0	0	0.28	nt
CCCCP(=O)(CCCC)Cc1ccccc1	4	-19	-3	-7	-1	-0.84	nt
CN(C)c1oc(-c2ccc(OCc3ccccc3)cc2)nc1C#N	4	-24	-5	-20	14*	-1.2	3
COC(=O)C1=CN(Cc2cccs2)C=C(C(=O)OC)C1c1cccc(Cl)c1	nt	nt	31	nt	13*	nt	2
N#Cc1ccsc1NC(=O)COC(=O)CCCSc1nc2ccccc2s1	4	-53	22	-13	15*	0.54	3
CCN(c1ccccc1)S(=O)(=O)c1ccc(NCC2COc3ccccc3O2)nc1 (stereo not given)	5	-50	46	-11	13*	0.48	3
CCC(C)(C)n1nnnc1C(c1cccs1)N1CCCCC1 (stereo not given)	nt	nt	8	nt	1	nt	nt
OC(COCC(F)(F)C(F)(F)C(F)(F)C(F)F)Cn1c2ccc(Cl)cc2c2cc(Cl)ccc21 (stereo not given)	36	-33	86*	-1	18*	nt	2
O=C(c1ccc(C(F)(F)F)cc1)N1CCC(=O)N(C(COCc2ccccc2)Cc2ccccc2)CC1 (stereo not given)	3	-29	36	14	26*	-0.34	2
O=C(O)C1C2C=CC(C2)C1C(=O)NCCCN1CCOCC1 (stereo not given)	5	-1	-18	15	0	-1.3	nt
CCOc1cc(/C=N/NC(=O)c2ccncc2)ccc1OS(C)(=O)=O	3	7	-10	-3	1	nt	nt
CCOC(=O)C1=C(CSc2nc(-c3ccccc3)ccc2C#N)OC(N)=C(C#N)C1c1ccc(OC)cc1 (stereo not given)	4	-37	3	-12	19*	1.1	4
Cc1ccc(-n2c(SCC(=O)N3CCCc4ccccc43)nnc2-c2cccnc2)c(C)c1	11	-55	-5	6	12*	nt	1
Cc1cc(C(=O)CCl)c(C)n1CCc1ccc(Cl)cc1	nt	nt	21	nt	13*	nt	5
COc1ccc(NC(=O)c2sccc2SCc2cccc(C(F)(F)F)c2)cc1	9	-36	7	-12	16*	-0.064	4
C/C(N)=C(/C#N)C(=O)COC(=O)c1ccc(C)c(S(=O)(=O)N2CCCCC2)c1	4	-15	-5	-14	1	0.4	nt
O=C(Nc1ccc(F)cc1)c1sccc1SCc1cccc(C(F)(F)F)c1	7	-41	8	-16	14*	-0.58	3
